Experimental data as given in PMC2233693 (The Journal of General Physiology, 2000).
Residue numbers refer to the chain shown, from its start. One block for each molecule: values may come before it.

Assays:
Format in all cases: biochemical
[1] = target: T1, E340D mutant bovine olfactory CNG channel (Bos taurus, UniProt Q03041, E340D); test: Blockage of macroscopic current by external Ca2+ or Mg2+, outside-out patches; conditions: for Ki: mean ± SD
T1 sequence (Q03041 1-663 E340D): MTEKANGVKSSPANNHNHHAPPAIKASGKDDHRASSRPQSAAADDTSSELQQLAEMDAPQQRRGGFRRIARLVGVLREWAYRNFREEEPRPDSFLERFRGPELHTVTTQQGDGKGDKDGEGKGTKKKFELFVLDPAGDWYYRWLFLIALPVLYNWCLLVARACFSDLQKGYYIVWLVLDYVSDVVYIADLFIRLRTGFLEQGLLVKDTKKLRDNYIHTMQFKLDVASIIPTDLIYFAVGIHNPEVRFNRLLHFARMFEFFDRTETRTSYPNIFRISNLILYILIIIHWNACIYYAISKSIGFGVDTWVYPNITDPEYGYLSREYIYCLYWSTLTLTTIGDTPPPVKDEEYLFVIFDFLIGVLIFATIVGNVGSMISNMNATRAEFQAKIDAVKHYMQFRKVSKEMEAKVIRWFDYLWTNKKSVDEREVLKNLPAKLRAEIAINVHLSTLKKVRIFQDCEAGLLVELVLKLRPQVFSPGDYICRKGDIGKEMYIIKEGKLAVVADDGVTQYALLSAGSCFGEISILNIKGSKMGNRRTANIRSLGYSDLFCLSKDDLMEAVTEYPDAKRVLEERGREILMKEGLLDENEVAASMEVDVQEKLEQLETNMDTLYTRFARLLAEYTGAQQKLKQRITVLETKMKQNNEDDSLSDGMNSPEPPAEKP
Outline: (§1)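 Xenopus oocytes injected with wild-type or mutant channel mRNA; outside-out patches with 100 μM cGMP in the pipette. Bath: 110 mM NaCl, 2 mM EDTA, 10 mM HEPES, pH 7.4, plus Ca2+ (NTA-buffered) or Mg2+ (EDTA-buffered); unbuffered above 0.1 mM. Five 1-s ramps (−80 to +80 mV) averaged, leak subtracted. Current normalised to divalent-free current at the same voltage, Hill-fitted per patch; Ki and n given as mean ± SD.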

[2] = target: T2, E340G mutant bovine olfactory CNG channel (Bos taurus, UniProt Q03041, E340G); test: as above; conditions: for Ki: mean ± SD
T2 sequence (Q03041 1-663 E340G): T1 sequence (Q03041 1-663 E340D) with D340G
Outline: as §1

[3] = target: T3, wild-type bovine olfactory CNG channel (α3 subunit) (Bos taurus, UniProt Q03041); test: as above; conditions: for Ki: mean ± SD
T3 sequence (Q03041 1-663): T1 sequence (Q03041 1-663 E340D) with D340E
Outline: as §1

[4] = target: T2, E340G mutant bovine olfactory CNG channel; test: Divalent cation permeation, outside-out patches in bi-ionic conditions; conditions: for reversal potential, V rev: internal Na
Outline: (§2)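 Outside-out oocyte patches; the pipette held 1 mM cGMP and 110 mM NaCl. External 110 mM NaCl was replaced by 73.3 mM CaCl2 or MgCl2. From a 0 mV holding potential, 150-ms steps were given from −80 to +80 mV in 20-mV increments. I_Ca/I_Na was taken at −80 mV, and reversal potential under bi-ionic conditions (internal Na+, external divalent); mean ± SD.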

[5] = target: T3, wild-type bovine olfactory CNG channel (α3 subunit); test: as above; conditions: for reversal potential, V rev: internal Na
Outline: as §2

[6] = −80 mV, external 73.3 mM CaCl2 vs 110 mM NaCl

n, Hill coefficient of blockage ([1]; external Ca2+, +80 mV): 1.3 ± 0.5
Ki ([1]; external Ca2+, +80 mV): 18 ± 10 µM
n, Hill coefficient of blockage ([1]; external Ca2+, −80 mV): 1.2 ± 0.5
Ki ([1]; external Ca2+, −80 mV): 47 ± 7 µM
n, Hill coefficient of blockage ([2]; external Ca2+, +80 mV): 0.6 ± 0.2
Ki ([2]; external Ca2+, +80 mV): 26000 ± 9800 µM
n, Hill coefficient of blockage ([2]; external Ca2+, −80 mV): 0.4 ± 0.1
Ki ([2]; external Ca2+, −80 mV): 6300 ± 2500 µM
n, Hill coefficient of blockage ([3]; external Ca2+, +80 mV): 0.9 ± 0.1
Ki ([3]; external Ca2+, +80 mV): 383 ± 145 µM
n, Hill coefficient of blockage ([3]; external Ca2+, −80 mV): 1.3 ± 0.4
Ki ([3]; external Ca2+, −80 mV): 47 ± 21 µM
reversal potential, V rev ([4]; external Ca2+): 24 ± 5 mV
I Ca/I Na [4, 6]: 0.16 ± 0.03
reversal potential, V rev ([5]; external Ca2+): 25 ± 6 mV
I Ca/I Na [5, 6]: 0.049 ± 0.004
Structure (SMILES): [Ca+2] [Ca^2+]

n, Hill coefficient of blockage ([1]; external Mg2+, +80 mV): 0.9 ± 0.2
Ki ([1]; external Mg2+, +80 mV): 155 ± 56 µM
n, Hill coefficient of blockage ([1]; external Mg2+, −80 mV): 0.7 ± 0.2
Ki ([1]; external Mg2+, −80 mV): 53 ± 17 µM
n, Hill coefficient of blockage ([2]; external Mg2+, +80 mV): 0.8 ± 0.2
Ki ([2]; external Mg2+, +80 mV): 9500 ± 3900 µM
n, Hill coefficient of blockage ([2]; external Mg2+, −80 mV): 0.7 ± 0.1
Ki ([2]; external Mg2+, −80 mV): 1100 ± 300 µM
n, Hill coefficient of blockage ([3]; external Mg2+, +80 mV): 1.0 ± 0.1
Ki ([3]; external Mg2+, +80 mV): 920 ± 640 µM
n, Hill coefficient of blockage ([3]; external Mg2+, −80 mV): 1.2 ± 0.2
Ki ([3]; external Mg2+, −80 mV): 70 ± 34 µM
reversal potential, V rev ([4]; external Mg2+): 45 ± 15 mV
reversal potential, V rev ([5]; external Mg2+): 45 ± 7 mV
Structure (SMILES): [Mg+2] [Mg^2+]
